In the library only some 1.4% were active in any assay of this set; here they are far more common.
ASAP1 inh – inhibitors of human ASAP1 ArfGAP activity; Q9ULH1; ASAP1-stimulated ARF1 GTP hydrolysis, GDP FP detection; actives 0.19% (n = 360,000); inhibition, % at 16.5 µM; AID 624377; in the data active = inhibition above about 25%;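 also: 0% = vehicle with enzyme and substrate and 100% = no enzyme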
Target sequence (Q9ULH1 325-724 limits assumed): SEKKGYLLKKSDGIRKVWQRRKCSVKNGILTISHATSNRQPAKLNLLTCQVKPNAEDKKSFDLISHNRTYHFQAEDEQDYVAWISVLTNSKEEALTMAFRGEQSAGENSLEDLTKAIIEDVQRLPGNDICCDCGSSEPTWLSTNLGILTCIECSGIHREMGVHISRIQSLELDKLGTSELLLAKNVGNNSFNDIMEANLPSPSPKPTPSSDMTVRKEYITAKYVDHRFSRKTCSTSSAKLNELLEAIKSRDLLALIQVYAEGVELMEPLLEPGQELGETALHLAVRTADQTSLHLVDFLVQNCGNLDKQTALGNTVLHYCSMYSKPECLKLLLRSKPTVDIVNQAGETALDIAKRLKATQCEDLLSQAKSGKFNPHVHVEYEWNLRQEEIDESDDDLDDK
MsrA inh – inhibits bovine methionine sulfoxide reductase A. purified bovine MsrA, absorbance read-out. actives 0.75% (n = 360,000). inhibition, % at 15.5 µM; in the data active = inhibition above about 4.5%;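 also: 0% = vehicle wells with enzyme and 100% = reference inhibitor wells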
ARFGAP1 inhibitor – rat ARFGAP1 inhibition | inhibition, % at 16.5 µM | AID 651572 | Arfgap1-stimulated ARF1 GTP hydrolysis, GDP FP detection | actives 0.26% (n = 360,000);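 active = inhibition above a per-plate limit, mean inhibition of low control wells plus 3 SD, cut at about 25% in these data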;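 also: 0% = DMSO wells with enzyme and 100% = wells lacking Arfgap1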
Target sequence (Q62848 1-136 limits assumed): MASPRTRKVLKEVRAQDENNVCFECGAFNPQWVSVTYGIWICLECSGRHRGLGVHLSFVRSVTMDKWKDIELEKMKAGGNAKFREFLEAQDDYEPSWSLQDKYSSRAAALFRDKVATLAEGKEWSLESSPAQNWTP
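Assay system: purified rat His6-Arfgap1 residues 1-136 (GAP domain); Reagent: human Δ17 ARF1 bound to GTP; Dosing: 16.5 µM single point, 1.26% DMSO; Times: GTP hydrolysis reaction 2 h at 25 °C; Signal: FP, GDP Alexa 633 tracer displaced from anti-GDP antibody, 620/688 nm; Measure: % inhibition from polarization.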
bovine MsrA act – bovine methionine sulfoxide reductase A activation; purified bovine MsrA, absorbance read-out; activation, % at 10.6 µM; actives 0.3% (n = 360,000); in the data active = activation above about 7.5%;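 also: 0% = vehicle and 100% = reference activator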
MsrA act confirm – bovine methionine sulfoxide reductase A activation confirmed; shares compounds with bovine MsrA act; purified bovine MsrA, absorbance read-out; activation, % at 10.6 µM; actives 12% (n = 1,000); in the data active = activation above about 4%;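 also: enzyme coupled to thioredoxin and thioredoxin reductase with NADPH; 0% = vehicle wells and 100% = reference activator wells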
Active calls of the source: *; ! = a repeat was not active.

For CC(Nc1cc(N2CCNCC2)ccc1[N+](=O)[O-])c1ccccc1 (configuration not stated) the results were ASAP1 inh -2, MsrA inh 3, ARFGAP1 inhibitor 9 and bovine MsrA act 1.
`CC1(C)CC(=O)C2=C(C1)N(CC1CCCO1)C(=O)NC2(C(F)(F)F)C(F)(F)F` (configuration not stated) gave ASAP1 inh 8, MsrA inh 0, ARFGAP1 inhibitor 0, bovine MsrA act 11* and MsrA act confirm -1.
Screening Cc1nn(CCC(=O)NNC(=S)Nc2cccc(Cl)c2)c(C)c1[N+](=O)[O-] returned ASAP1 inh 0, MsrA inh 0, ARFGAP1 inhibitor 6, bovine MsrA act 11* and MsrA act confirm 0.
CC(=O)Nc1ccc(S(=O)(=O)NCC(=O)NC(C)c2ccc(S(N)(=O)=O)cc2)cc1 (configuration not stated) was read as ASAP1 inh -2, MsrA inh 1, ARFGAP1 inhibitor -8 and bovine MsrA act -1.
`Nc1ccccc1SC(CC(=O)c1ccccc1)c1ccc([N+](=O)[O-])cc1` (configuration not stated) gave ASAP1 inh -6, MsrA inh 2, ARFGAP1 inhibitor -1 and bovine MsrA act 6.
CC(Oc1cccc(Cl)c1)C(=O)N1CCCN(C)CC1 (configuration not stated) was read as ASAP1 inh -11, MsrA inh -1, ARFGAP1 inhibitor 1 and bovine MsrA act -6.
`Cn1c(N)c(S(=O)(=O)NCc2ccc(Cl)cc2)c(=O)n(C)c1=O` gave ASAP1 inh -5, MsrA inh 0, ARFGAP1 inhibitor 4, bovine MsrA act 8.9* and MsrA act confirm -3.
`Cc1cccc(C)c1NC(=O)N1CCC(n2c(=O)[nH]c3ccccc32)CC1` gave ASAP1 inh 7, MsrA inh -1, ARFGAP1 inhibitor 4, bovine MsrA act 7.8* and MsrA act confirm -1.
COc1ccccc1NC(=O)COC(=O)C12CC3CC(CC(Cl)(C3)C1)C2 was read as ASAP1 inh 2, MsrA inh -1, ARFGAP1 inhibitor 12, bovine MsrA act 15* and MsrA act confirm -2.
`O=Cc1cn(-c2ccccc2)nc1-c1cccc([N+](=O)[O-])c1` gave ASAP1 inh -14, MsrA inh 4, ARFGAP1 inhibitor 15 and bovine MsrA act -4.
Screening C1CCN(c2nc3nonc3nc2N2CCCC2)C1 returned ASAP1 inh 6, MsrA inh 5.1*, ARFGAP1 inhibitor 11 and bovine MsrA act -4.
`CCOC(=O)/C(=C(/C)N)C1CC(=O)NC1=O` (configuration not stated) gave ASAP1 inh -4, MsrA inh 0, ARFGAP1 inhibitor 5 and bovine MsrA act -3.
Screening CON(C)S(=O)(=O)NC(=O)C1=C(N2CCCC2)COC1=O returned ASAP1 inh 0, MsrA inh 0, ARFGAP1 inhibitor 6 and bovine MsrA act 1.
Cc1cc(Nc2ccc(Cl)c(C(F)(F)F)c2)cc(=O)n1-c1ccc(Cl)c(C(F)(F)F)c1 was read as ASAP1 inh -12, MsrA inh 1 and ARFGAP1 inhibitor 8.
For O=C1NC(Cc2ccccc2)c2nc3cc(F)c(F)cc3c(=O)n2-c2ncccc21 (configuration not stated) the results were ASAP1 inh -1, MsrA inh 1, ARFGAP1 inhibitor -16, bovine MsrA act 9.7* and MsrA act confirm 1.
`C#CCn1c(=NC(=O)c2ccc(Br)s2)sc2cccc(OC)c21` gave ASAP1 inh -11, MsrA inh 1, ARFGAP1 inhibitor -5 and bovine MsrA act -2.
`O=C(NCCc1ccccc1)c1c(F)cccc1F` gave ASAP1 inh -1, MsrA inh 0, ARFGAP1 inhibitor -3, bovine MsrA act 11* and MsrA act confirm 0.
For COc1cc([N+](=O)[O-])ccc1NC(=O)NCC1CCN(Cc2ccc(Cl)cc2)CC1 the results were ASAP1 inh -2, MsrA inh 1, ARFGAP1 inhibitor -16, bovine MsrA act 22* and MsrA act confirm -2.
For COc1ccc(C(=O)N/N=C/c2c[nH]c3ccccc23)cc1 the results were ASAP1 inh 7, MsrA inh 4, ARFGAP1 inhibitor 6 and bovine MsrA act -3.
`CC1(c2ccccc2)NC(=O)N(CC(=O)Nc2ccc(N3CCOCC3)cc2)C1=O` (configuration not stated) gave ASAP1 inh 1, MsrA inh 1, ARFGAP1 inhibitor 6 and bovine MsrA act -12.
For Nc1ccccc1SC(CC(=O)c1ccccc1)c1cccc([N+](=O)[O-])c1 (configuration not stated) the results were ASAP1 inh -2, MsrA inh 1, ARFGAP1 inhibitor -4 and bovine MsrA act 8.1*.
O=C(O)c1cccc2c1C(=O)c1ccccc1C2=O was read as ASAP1 inh -6, MsrA inh 1, ARFGAP1 inhibitor -1 and bovine MsrA act -3.
For S=C1NCCOc2ccccc21 the results were ASAP1 inh -6, MsrA inh 2 and ARFGAP1 inhibitor 5.
For CCOC(=O)NN1C(=O)c2ccccc2NC1c1ccc(N(C)C)cc1 (configuration not stated) the results were ASAP1 inh -1, MsrA inh 3, ARFGAP1 inhibitor -2 and bovine MsrA act -4.
Screening COc1ccc(C2CC(Cn3cc(C#N)c(=O)n(C)c3=O)ON2C)cc1 (configuration not stated) returned ASAP1 inh 4, MsrA inh 0, ARFGAP1 inhibitor 5, bovine MsrA act 9.3* and MsrA act confirm -1.
COc1ccc(C2=NN(C(=O)CCC(=O)O)C(c3ccccc3F)C2)cc1 (configuration not stated) was read as ASAP1 inh -11, MsrA inh 0, ARFGAP1 inhibitor 6 and bovine MsrA act -2.
CCOc1ccc(S(=O)(=O)N2CCCC(C(=O)NCc3cccnc3)C2)cc1 (configuration not stated) was read as ASAP1 inh -7, MsrA inh -1, ARFGAP1 inhibitor -1, bovine MsrA act 8.9* and MsrA act confirm -2.
For CCN(CC)S(=O)(=O)c1cc(NC(=O)COC(=O)CCC(=O)c2cccs2)ccc1C the results were ASAP1 inh 9, MsrA inh 2, ARFGAP1 inhibitor 4, bovine MsrA act 8.4* and MsrA act confirm 0.
Screening COc1cccc(OC)c1C(=O)Nn1c(C2CCC2)nc2ccccc2c1=O returned ASAP1 inh 0, MsrA inh -1, ARFGAP1 inhibitor -1 and bovine MsrA act 9.4*.
`CCCNC(=O)Cn1nc(C)n2c(cc3cc(F)ccc32)c1=O` gave ASAP1 inh -2, MsrA inh 1, ARFGAP1 inhibitor -16 and bovine MsrA act -2.
Cc1ccsc1/C=N/n1c(-c2ccco2)n[nH]c1=S was read as ASAP1 inh 0, MsrA inh 2, ARFGAP1 inhibitor 0, bovine MsrA act 11* and MsrA act confirm -1.
